Laboratory results reported in ChEMBL document CHEMBL4689842, “EUbOPEN Chemogenomics Library wave 1” (2021).
“And” between values parts separate entries of the source, which are not always exact repeats. Equal values may be shown once.

Tested on: U2OS
Experiment: Multiplex assay against U2OS
Type: toxicity, cell-based
Details: human
In short: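 Cells were classed with CellPathfinder machine-learning gating, first as Hoechst high-intensity objects or normal cells, then (normal cells) as healthy, pyknosed or fragmented nuclei, and finally (pyknosed cells) as mitotic or apoptotic. Staining of live cells at seeding used Hoechst33342, BioTracker Green Microtubule Cytoskeleton Dye, MitoTracker Red and Annexin V Alexa Fluor 680, with imaging on a CQ1 microscope at 37°C and 5% CO2 after compound addition. Tubulin, mitochondrial-mass and membrane-permeability phenotypes are per cents of healthy-nucleus cells.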

[1] = 12 h, 1 µM, compound concentration 1 uM, replicate 1
[2] = 12 h, 1 µM, compound concentration 1 uM, replicate 2
[3] = 12 h, 10 µM, compound concentration 10 uM, replicate 1
[4] = 12 h, 10 µM, compound concentration 10 uM, replicate 2
[5] = 24 h, 1 µM, compound concentration 1 uM, replicate 1
[6] = 24 h, 1 µM, compound concentration 1 uM, replicate 2
[7] = 24 h, 10 µM, compound concentration 10 uM, replicate 1
[8] = 24 h, 10 µM, compound concentration 10 uM, replicate 2

SMILES: CC(C)CC(=O)Nc1[nH]nc2c1CN(C(=O)C1CCN(C)CC1)C2(C)C [PHA-793887]
- Population Apoptotic (%) [1]: 25%
- Population Fragmented Nuclei (%) [1]: 3%
- Population Healthy Nuclei (%) [1]: 92%
- Population Hoechst High Intensity Objects (%) [1]: 1%
- Population Membrane Permeable-Phenotype (%) [1]: 8%
- Population Mitochondria Different-Phenotype (%) [1]: 30%
- Population Mitotic Cells (%) [1]: 75%
- Population Normal (%) [1]: 98%
- Population Tubulin-Different-Phenotype (%) [1]: 30%
- Total Cell Count [1]: 161
- Population Apoptotic (%) [2]: 20%
- Population Fragmented Nuclei (%) [2]: 8%
- Population Healthy Nuclei (%) [2]: 87%
- Population Hoechst High Intensity Objects (%) [2]: 11%
- Population Membrane Permeable-Phenotype (%) [2]: 9%
- Population Mitochondria Different-Phenotype (%) [2]: 39%
- Population Mitotic Cells (%) [2]: 80%
- Population Normal (%) [2]: 88%
- Population Pyknosed Nuclei (%) [2]: 4%
- Population Tubulin-Different-Phenotype (%) [2]: 35%
- Total Cell Count [2]: 87
- Population Apoptotic (%) [3]: 72%
- Population Fragmented Nuclei (%) [3]: 17%
- Population Healthy Nuclei (%) [3]: 68%
- Population Hoechst High Intensity Objects (%) [3]: 3%
- Population Membrane Permeable-Phenotype (%) [3]: 12%
- Population Mitochondria Different-Phenotype (%) [3]: 29%
- Population Mitotic Cells (%) [3]: 28%
- Population Normal (%) [3]: 96%
- Population Pyknosed Nuclei (%) [3]: 13%
- Population Tubulin-Different-Phenotype (%) [3]: 32%
- Total Cell Count [3]: 188
- Population Apoptotic (%) [4]: 50%
- Population Fragmented Nuclei (%) [4]: 11%
- Population Healthy Nuclei (%) [4]: 78%
- Population Hoechst High Intensity Objects (%) [4]: 14%
- Population Membrane Permeable-Phenotype (%) [4]: 21%
- Population Mitochondria Different-Phenotype (%) [4]: 34%
- Population Mitotic Cells (%) [4]: 50%
- Population Normal (%) [4]: 85%
- Population Pyknosed Nuclei (%) [4]: 10%
- Population Tubulin-Different-Phenotype (%) [4]: 26%
- Total Cell Count [4]: 136
- Population Apoptotic (%) [5]: 22%
- Population Fragmented Nuclei (%) [5]: 5%
- Population Healthy Nuclei (%) [5]: 91%
- Population Hoechst High Intensity Objects (%) [5]: 1%
- Population Membrane Permeable-Phenotype (%) [5]: 3%
- Population Mitochondria Different-Phenotype (%) [5]: 24%
- Population Mitotic Cells (%) [5]: 77%
- Population Normal (%) [5]: 98%
- Population Pyknosed Nuclei (%) [5]: 3%
- Population Tubulin-Different-Phenotype (%) [5]: 29%
- Total Cell Count [5]: 148
- Population Apoptotic (%) [6]: 50%
- Population Fragmented Nuclei (%) [6]: 9%
- Population Healthy Nuclei (%) [6]: 85%
- Population Hoechst High Intensity Objects (%) [6]: 2%
- Population Membrane Permeable-Phenotype (%) [6]: 9%
- Population Mitochondria Different-Phenotype (%) [6]: 43%
- Population Mitotic Cells (%) [6]: 50%
- Population Normal (%) [6]: 97%
- Population Pyknosed Nuclei (%) [6]: 4%
- Population Tubulin-Different-Phenotype (%) [6]: 34%
- Total Cell Count [6]: 82
- Population Apoptotic (%) [7]: 72%
- Population Fragmented Nuclei (%) [7]: 9%
- Population Healthy Nuclei (%) [7]: 73%
- Population Hoechst High Intensity Objects (%) [7]: 4%
- Population Membrane Permeable-Phenotype (%) [7]: 24%
- Population Mitochondria Different-Phenotype (%) [7]: 45%
- Population Mitotic Cells (%) [7]: 27%
- Population Normal (%) [7]: 95%
- Population Pyknosed Nuclei (%) [7]: 17%
- Population Tubulin-Different-Phenotype (%) [7]: 33%
- Total Cell Count [7]: 287
- Population Apoptotic (%) [8]: 55%
- Population Fragmented Nuclei (%) [8]: 19%
- Population Healthy Nuclei (%) [8]: 69%
- Population Hoechst High Intensity Objects (%) [8]: 16%
- Population Membrane Permeable-Phenotype (%) [8]: 21%
- Population Mitochondria Different-Phenotype (%) [8]: 36%
- Population Mitotic Cells (%) [8]: 44%
- Population Normal (%) [8]: 83%
- Population Pyknosed Nuclei (%) [8]: 10%
- Population Tubulin-Different-Phenotype (%) [8]: 29%
- Total Cell Count [8]: 172

SMILES: Cc1cc(NC(=O)c2cccc(S(F)(F)(F)(F)F)c2)cc(-n2ccn3nc(-c4cccnc4)cc23)c1 [BAY-309]
- Population Apoptotic (%) [3]: 25% and 23%
- Population Fragmented Nuclei (%) [3]: 4%
- Population Healthy Nuclei (%) [3]: 87% and 78%
- Population Hoechst High Intensity Objects (%) [3]: 0% and 3%
- Population Membrane Permeable-Phenotype (%) [3]: 46% and 55%
- Population Mitochondria Different-Phenotype (%) [3]: 30% and 60%
- Population Mitotic Cells (%) [3]: 75% and 76%
- Population Normal (%) [3]: 99% and 96%
- Population Pyknosed Nuclei (%) [3]: 7% and 16%
- Population Tubulin-Different-Phenotype (%) [3]: 67%
- Total Cell Count [3]: 108 and 233
- Population Apoptotic (%) [4]: 37% and 56%
- Population Fragmented Nuclei (%) [4]: 8% and 9%
- Population Healthy Nuclei (%) [4]: 82% and 67%
- Population Hoechst High Intensity Objects (%) [4]: 9% and 5%
- Population Membrane Permeable-Phenotype (%) [4]: 53% and 49%
- Population Mitotic Cells (%) [4]: 62% and 43%
- Population Normal (%) [4]: 90% and 94%
- Population Pyknosed Nuclei (%) [4]: 9% and 22%
- Population Tubulin-Different-Phenotype (%) [4]: 61% and 100%
- Total Cell Count [4]: 185
- Population Apoptotic (%) [7]: 50% and 61%
- Population Fragmented Nuclei (%) [7]: 8% and 6%
- Population Healthy Nuclei (%) [7]: 85% and 70%
- Population Hoechst High Intensity Objects (%) [7]: 5% and 3%
- Population Membrane Permeable-Phenotype (%) [7]: 42% and 56%
- Population Mitotic Cells (%) [7]: 50% and 38%
- Population Normal (%) [7]: 95% and 96%
- Population Tubulin-Different-Phenotype (%) [7]: 53%
- Total Cell Count [7]: 140 and 230
- Population Apoptotic (%) [8]: 95% and 37%
- Population Fragmented Nuclei (%) [8]: 15% and 7%
- Population Healthy Nuclei (%) [8]: 60% and 84%
- Population Hoechst High Intensity Objects (%) [8]: 9% and 6%
- Population Membrane Permeable-Phenotype (%) [8]: 74% and 40%
- Population Mitochondria Different-Phenotype (%) [8]: 83% and 30%
- Population Normal (%) [8]: 90% and 93%
- Population Tubulin-Different-Phenotype (%) [8]: 100% and 40%
- Total Cell Count [8]: 108 and 215
